Laboratory results taken from PMC2118488 (The Journal of Experimental Medicine, 2007).
Ends that are not written are not given here. ABA = azidobenzoic acid, photoreactive group linked to the lysine of the peptide

Experiments:
T1 thymocytes = test: Fetal thymic organ culture; format: cell-based, mouse; conditions: high concentrations (100 μM shown in Fig. 1 D)
Method in brief: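 E15 fetal thymi from T1 β2m−/− Rag−/− TCR transgenic mice were cultured 7 d without peptide or with 1 μM exogenous peptide, with 0.2 μM and 100 μM also shown for two variants. Cells were stained for CD4, CD8α and/or CD8β and read by flow cytometry.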

S14 thymocytes = test: Fetal thymic organ culture; format: cell-based, mouse; conditions: S14 TCR transgenic FTOC
Method in brief: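 Fetal thymi (E15) from Rag−/− β2m−/− S14 TCR transgenic mice were cultured for 7 d with peptide variants. Thymocytes were stained for CD4, CD8α and/or CD8β and analysed by flow cytometry.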

H-2K^d = H-2K^d (Mus musculus, UniProt P01902); test: Peptide binding to H-2K^d; conditions: unpublished data
Sequence of H-2K^d (P01887 21-119): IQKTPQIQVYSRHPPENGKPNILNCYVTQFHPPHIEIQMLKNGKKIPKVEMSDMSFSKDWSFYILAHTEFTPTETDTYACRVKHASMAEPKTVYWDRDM
Sequence of H-2K^d (P01902 22-368): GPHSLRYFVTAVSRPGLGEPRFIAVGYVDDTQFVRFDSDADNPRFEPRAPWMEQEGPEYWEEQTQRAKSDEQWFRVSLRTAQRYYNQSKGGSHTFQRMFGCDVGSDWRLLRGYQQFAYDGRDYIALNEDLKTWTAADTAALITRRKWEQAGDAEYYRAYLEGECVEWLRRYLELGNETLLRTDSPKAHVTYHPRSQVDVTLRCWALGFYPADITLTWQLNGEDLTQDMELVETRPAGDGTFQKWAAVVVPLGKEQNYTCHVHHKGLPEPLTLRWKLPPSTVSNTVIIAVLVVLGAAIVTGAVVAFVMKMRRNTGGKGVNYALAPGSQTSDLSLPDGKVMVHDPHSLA

| Substance | Selection outcome in FTOC at high peptide concentrations (T1 thymocytes) | Selecting potential in FTOC (S14 thymocytes) | Affinity for H-2K^d relative to 4P (H-2K^d) |
| --- | --- | --- | --- |
| 4A: variant of SYIPSAEK(ABA)I with proline at position 4 replaced by alanine (SYIASAEK(ABA)I) | could induce negative selection | – | – |
| 4S: variant of SYIPSAEK(ABA)I with proline at position 4 replaced by serine (SYISSAEK(ABA)I) | could induce negative selection | – | – |
| 4L: variant of SYIPSAEK(ABA)I with proline at position 4 replaced by leucine (SYILSAEK(ABA)I) | – | threshold ligand | fivefold lower affinity than 4P |
